Bioassay records: PubChem, several laboratories
AI-2 QS mod – Vibrio harveyi AI-2 quorum sensing modulators, primary screen, JMH597 strain, luminescence/OD600 ratio; Vibrio harveyi JMH597 AI-2 luminescence/OD600 ratio, 9 h; active compounds read low; strain lacks LuxN and CqsS sensors; 0 = neutral-control median; activity change, % at 7.5 µM; 300,000 tested, 0.4% active; AID 2094, 2009; in the data active = activity change below about -75%, passing the limit was not always enough;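 also: luminescence divided by OD600 gain over 9 h not by final OD600 alone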
bovine MsrA act – bovine MsrA enzyme activators, primary screen, biochemical, absorbance, HTS. AID 602163, 2012. Methionine sulfoxide reductase A (Bos taurus). activation, % at 10.6 µM. 360,000 tested, 0.3% active. purified bovine MsrA, absorbance read-out; in the data active = activation above about 7.5%;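 also: 0% = vehicle and 100% = reference activator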
AHR activator – AHR activators, primary screen, cell-based, luminescence, luciferase reporter, human; Aryl hydrocarbon receptor (Homo sapiens), P35869; AHR-responsive luciferase reporter cells; activation, % at 5 µM; 320,000 tested, 2.5% active; AID 2796, 2010; in the data active = activation above about 47%;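 also: 0% = vehicle wells and 100% = reference agonist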
Tb MetRS inh – T. brucei MetRS inhibitors, primary screen, biochemical, luminescence | methionyl-tRNA synthetase (Trypanosoma brucei brucei) | purified T. brucei MetRS, ATP depletion, Kinase-Glo luminescence | inhibition, % at 11.9 µM | 360,000 tested, 0.4% active | AID 624268, 2012;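 active = inhibition above a per-plate cutoff of the control wells' mean inhibition plus 3 SD, cut at about 5.5% in these data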;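 also: 0% = DMSO wells median and 100% = median of wells with control inhibitor compound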
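Material: parasite MetRS enzyme / Replication: singlicate, one well per compound / Signal: luminescence of leftover ATP / Schedule: 2 h aminoacylation at 25 °C after 15 min preincubation / Medium: HEPES-MgCl2-KCl buffer plus DTT, spermine, BSA, pyrophosphatase / Doses: 11.9 µM single point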
MsrA inh – bovine MsrA enzyme inhibitors, primary screen, biochemical, absorbance, HTS | 360,000 tested, 0.75% active | Methionine sulfoxide reductase A (Bos taurus) | purified bovine MsrA, absorbance read-out | inhibition, % at 15.5 µM | AID 651718, 2012; in the data active = inhibition above about 4.5%;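 also: 0% = vehicle wells with enzyme and 100% = reference inhibitor wells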
m5-HT2A agonist – mouse Htr2a agonists via beta-arrestin recruitment, primary screen, cell-based, luminescence | 5-hydroxytryptamine receptor 2A (Mus musculus), P35363 | CHO-K1 mHTR2A beta-arrestin complementation; percent of 30 µM serotonin response | activation, % at 7.6 µM | 360,000 tested, 0.66% active | AID 624169, 2012;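 active = activation above a run cutoff, the mean activation of all tested compounds plus 3 SD, cut at about 14% in these data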;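 also: 0% = plate median of compound wells and 100% = 30 µM serotonin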
OPRM1 ag – OPRM1 agonists via beta-arrestin recruitment, confirmation, counter-screen for mouse HTR2A agonist project, cell-based, luminescence, single concentration; 2,300 tested, 5.3% active; activation, % at 9.3 µM; U2OS OPRM1 beta-arrestin PathHunter; DMSO 0%, DAMGO 9.3 µM 100%; shares compounds with m5-HT2A agonist; AID 624380, 2012;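 active = mean activation above the mean of DMSO-only wells plus 3 SD, cut at about 0.5% in these data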
Target sequence (P35372 whole entry, looked up): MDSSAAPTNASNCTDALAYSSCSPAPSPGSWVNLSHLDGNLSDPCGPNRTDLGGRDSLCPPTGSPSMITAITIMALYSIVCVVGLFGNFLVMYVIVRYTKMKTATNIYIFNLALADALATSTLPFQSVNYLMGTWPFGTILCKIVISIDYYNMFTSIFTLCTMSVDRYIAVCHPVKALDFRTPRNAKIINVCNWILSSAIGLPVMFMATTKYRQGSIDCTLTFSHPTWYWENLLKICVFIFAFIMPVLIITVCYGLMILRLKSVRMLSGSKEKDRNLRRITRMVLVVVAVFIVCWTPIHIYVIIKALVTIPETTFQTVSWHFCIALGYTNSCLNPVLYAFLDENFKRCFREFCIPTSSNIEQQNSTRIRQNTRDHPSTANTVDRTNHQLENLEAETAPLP
m5-HT2A ag conf – mouse HTR2A agonists, beta-arrestin recruitment, confirmation, cell-based, luminescence, CHO-K1 PathHunter, triplicate; AID 624381, 2012; activation, % at 7.6 µM; 2,300 tested, 19% active; shares compounds with m5-HT2A agonist; DMSO 0%, 30 µM serotonin 100%;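 active = mean activation across triplicates above the hit threshold derived in the original primary screen, cut at about 15% in these data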
An asterisk follows results filed as active; x = no result shown. Only some compounds are listed: those with a hit (about 4.4% of all), similar ones and a draw of the others.

SMILES	AI-2 QS mod	bovine MsrA act	AHR activator	Tb MetRS inh	MsrA inh	m5-HT2A agonist	OPRM1 ag	m5-HT2A ag conf
COC1=C/C(=C/c2c(O)c(C#N)c3ccccn23)C=CC1=O	28	-8	14	0	3	20*	-1	-7
COc1cccc2c1OC1(C)CC2NC(=O)N1c1cccc(C(=O)N2CCN(c3ccccn3)CC2)c1 (centres undefined)	5	-2	1	0	1	-3	x	x
CCOC(=O)[C@H]1[C@H]2COc3ccc(Cl)cc3[C@@H]2N2C(=O)c3ccc(C)cc3NC(=O)[C@@]12C	x	-11	2	-1	-1	15*	-1	-3
O=C(Nc1ccccc1C(F)(F)F)c1cnccn1	10	-7	2	-2	-1	19*	-1	2
COc1ccc(OC)c(C2=Nn3c(nnc3-c3cc(OC)c(OC)c(OC)c3)SC2)c1	14	-2	20	0	2	15*	0	7
Cc1csc2c(N3CCN(C(=O)NC(C)(C)C)CC3)ncnc12	2	-12	-7	3	1	41*	-1	-2
Cc1ccc(CNC(=O)CCC(=O)n2ncc3cc(C)ccc32)cc1	20	-2	2	-1	-1	1	x	x
Clc1ccc(Sc2cc(N3CCOCC3)nc(-c3ccccc3)n2)cc1	9	-1	5	0	1	7	x	x
C=CCN=C1NC(c2ccc(Cl)cc2)C(C(=O)OC)=C(C)N1C (centres undefined)	x	x	x	x	0	x	x	x
CCOc1ccccc1NC(=O)CCSc1nc2n[nH]c(C)c2c(=N)n1-c1ccccc1Cl	x	-1	11	1	1	1	x	x
CCN(C(=O)COC(=O)/C=C/c1c(C)nn(-c2ccccc2)c1C)c1c(N)n(Cc2ccccc2)c(=O)[nH]c1=O	x	-9	x	0	-1	18*	-1	-3
Cc1[nH]c2ccccc2c1C(c1ccccn1)N1CCC(C(N)=O)CC1 (centres undefined)	7	0	1	0	-1	17*	0	-5
Cc1cnc(NC(=O)Cc2ccccc2Cl)s1	7	-3	11	-1	0	6	x	x
CN1CCCCC(NC(=O)CCl)C1=O (centres undefined)	x	x	x	x	0	x	x	x
Cc1ccc(/C(O)=C2\C(=O)C(=O)N(CCCN3CCOCC3)C2c2ccccc2F)cc1 (centres undefined)	x	-6	x	0	1	0	x	x
COC(=O)c1cc(-c2ccc3c(c2)OCO3)nc2ccccc12	3	0	4	0	2	2	x	x
O=C(CSc1nnc(NC(=O)c2ccccc2F)s1)NCC1CCCO1 (centres undefined)	15	-3	-2	0	1	1	x	x
Cc1c(Cl)sn(-c2ccc(Cl)cc2)c1=O	x	-9	x	0	1	17*	3.3*	0
Cc1c(C(=O)OCC(=O)c2c(N)n(CC(C)C)c(=O)n(C)c2=O)oc2ccccc12	49	-4	3	0	0	18*	0	-1
CCOc1ccc(-c2nnc3ccc(SCC(=O)Nc4nc5ccc(C)cc5s4)nn23)cc1	3	-3	63*	0	1	17*	0	-2
CC(C)NCC(O)c1ccc(O)c(O)c1 (centres undefined)	-7	-10	-5	-1	2	1	x	x
COC(=O)/C(C(C)=O)=C(\C=C\N(C)C)N(C)C	3	-6	1	-1	3	4	x	x
O=C(CCc1c[nH]c2ccccc12)NCCc1ccc(O)cc1	-4	-4	5	-1	0	-1	x	x
Cn1ncc([N+](=O)[O-])c1C(=O)Nc1ccccc1C#N	x	-2	x	0	1	16*	-1	-4
O=C1Cn2nnc(-c3ccccc3)c2C2c3cc(Br)ccc3CCN12 (centres undefined)	x	x	x	x	-3	x	x	x
SMILES	AI-2 QS mod	bovine MsrA act	AHR activator	Tb MetRS inh	MsrA inh	m5-HT2A agonist	OPRM1 ag	m5-HT2A ag conf
C[C@H](N)c1nnc(SCc2c(Cl)cccc2Cl)o1	1	-1	8	0	-1	5	x	x
CC1CCCC(C)N1C(=O)COC(=O)CSc1ccc(C(N)=O)cc1[N+](=O)[O-] (centres undefined)	17	-2	-1	0	0	16*	-1	-3
Cc1ccc(CNC(=O)C2CC(=O)OC23CCCC3)c(C)c1 (centres undefined)	9	-14	2	-1	1	16*	0	1
O=[N+]([O-])c1cccc(/C=N/Nc2nc(N3CCOCC3)nc(N3CCOCC3)n2)c1	-3	-5	10	-1	0	-2	x	x
CCN(C[C@H]1N[C@@](C)(C(=O)OC)[C@H]2C(=O)N(C)C(=O)[C@@H]12)C(=O)Nc1ccc(Cl)cc1	x	0	0	-1	-1	37*	0	-1
NC(=O)c1ccc(NCCc2ccccc2)c([N+](=O)[O-])c1	26	5	-1	0	-1	-4	x	x
CN1CCN(NC(=O)Nc2ccc(F)cc2)CC1	14	-3	x	0	0	15*	-1	-2
O=C(O)CC1(CC(=O)Nc2nccs2)CCCCC1	x	-11	x	-1	-2	7	x	x
C=C(C)c1cccc(C(C)(C)NC(=O)Nn2cnnc2)c1	36	3	0	0	0	16*	-1	16*
COCC1CCCCN1C(=O)c1cc(COc2ccc3ncccc3c2)on1 (centres undefined)	9	-3	-5	0	0	20*	0	0
COc1ccccc1Nc1nc(N)nc(CSc2ncccn2)n1	12	0	8	0	-1	1	x	x
